Data on 48 sequences can be found in the EternaBench riboswitch data.

This data set relates to MS2 coat protein. Kind of data set: apparent Kd, MS2 coat protein; higher = weaker binding; RNA-MaP array; FMN 200 µM where present. The gist of the method: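 Green signal from SNAP-549-labelled MS2 coat protein was normalised to red-channel RNA signal and to the median Fmax of control clusters. The protein was titrated from 0.7 or 1.5 nM, doubling to 3 µM, without and then with constant ligand, over designs transcribed by stalled E. coli RNA polymerase on Illumina sequencing-chip clusters, in 100 mM Tris-HCl pH 7.5, 80 mM KCl, 4 mM MgCl2, BSA, DTT, yeast tRNA and Tween-20. The apparent Kd is the median of filtered per-cluster binding-curve fits.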

Where [1] appears, read: designed as: ON switch for flavin mononucleotide, no ligand.
The mark [2] stands for this setting: ligand present: flavin mononucleotide, designed as: ON switch for flavin mononucleotide.
[3] abbreviates: designed as: OFF switch for flavin mononucleotide, no ligand.
[4] abbreviates: ligand present: flavin mononucleotide, designed as: OFF switch for flavin mononucleotide.

Regarding “GUCGGAAACGACAAAAGUAUGGAUCCAGAAGGCAUGAAACAUGAGGAUCACCCAUGUCAAAGACAUGAGGAUAUGGAUCCAUAC”, the apparent Kd (as a rule, a dissociation constant that holds for the conditions of the assay) is, setting by setting: under setting [1], 4.06 nM; under setting [2], 3.19 nM.

Consider “CGAUAAUAUAGUUAUCCGUAGCGAACAUGAGGAUCACCCAUGUAGGAUAUGUUACUAAACUAGUAACAGAAGGGCAUGAGUCUU”, for which the “apparent Kd” value is, setting by setting: under setting [3], 32.1 nM; under setting [4], 74.5 nM.

Take “AAGCCUACAAUGGUGUAAUGUACAUGAGGAUCACCCAUGUACAGAAGGUGGAAUGUAAAAGGUGCCAAGGAUAUGUAUGCGGGU”: the “apparent Kd” value was 12.6 nM under setting [3] and 16.4 nM under setting [4].

Regarding “AUUAUACAUGAGGAUCACCCAUGUUUUGGUGGAUCAGGAUAUAAAUUGAAUGAGUUUUAGUUAGAAGGGAUAUUUA”, the “apparent Kd” value is, setting by setting: under setting [1], 50.6 nM; under setting [2], 36.3 nM.

Consider “GGCGGCGCGGGCCACCGCAGGACCAGAAGGACAUGAGGAUCACCCAUGUGGCAGAACAGGGCGGUGUAGGAUAUGGCAGGCUCG”, for which the “apparent Kd” value under setting [3] was 28.8 nM and the “apparent Kd” value under setting [4] was 64.3 nM.

In the case of “CUCAUGUGAGGAUAUCAGUAGUAAAAAAAUAAAAUUACUACUGAGAAGGCACAUGAGGAUCACCCAUGUACCUU”, the “apparent Kd” value by setting is: under setting [3], 70.7 nM; under setting [4], 72 nM.

On to “UCCUGGCGAGGAUAUACAAAGUUUUUCACGUUUUGUUUCGAACAUGAGGAUCACCCAUGUAGAAGGUGCUACUG”, for which the “apparent Kd” value under setting [3] worked out at 62.6 nM and the “apparent Kd” value under setting [4] amounted to 52.8 nM.

As for “AGUCGGAGCAGAGGAUAUACAUGAGGAUCACCCAUGUAAUAAAGUGAAGCCUGGUAACAGGCAAUGUAGAAGGCUGCUCCGACA”, the “apparent Kd” value under setting [3] worked out at 11.3 nM and the “apparent Kd” value under setting [4] came out at 77.7 nM.

“ACUAGAUGAGGAUAUGCAUAUUUUCGUGUUCUUCUAGAUUAACAUGAGGAUCACCCAUGUAGAAGGCGUCUGGA”: the “apparent Kd” value is 17.8 nM under setting [3] and 26 nM under setting [4].

In the case of “UACGUAUGAGGAUAUACAAACAGAAAAAUCAGACGUAACUGACAUGAGGAUCACCCAUGUAGAAGGCAUAUACA”, the “apparent Kd” value is, setting by setting: under setting [3], 27.7 nM; under setting [4], 18.6 nM.

On to “GCUGUCGCGUGAGGAUAUGGUCUGCAGUGCUGACCAGAAGGCAUGUCGAUAGACAUGAGGAUCACCCAUGUGGUUAGGGCGGCU”, for which the “apparent Kd” value reads like this: under setting [1], 804 nM; under setting [2], 351 nM.

For the sequence “CAAUCUCAGAUAGGAUAUAUAGGAUAACUUAAGACCUAACAUGAGGAUCACCCAUGUGAUUAUUCGUAGAAGGAUCAUUGAACC”, the “apparent Kd” value runs as follows: under setting [1], 205 nM; under setting [2], 190 nM.

As to “GUCAUCGCAUGAGGAUAUGGCACCGUUUCGGUGCCAGAAGGCAUGUCAAAUGACAUGAGGAUCACCCAUGUAGUUAAGAUGGCA”, the “apparent Kd” value stood at 229 nM under setting [1] and 17 nM under setting [2].

Regarding “GUAGUACAUGAGGAUCACCCAUGUGUAGAAGCAUGAGGAUAUGUCAGUCCAUGAAAAACGAUAGAAGGCAUGGUGA”, the “apparent Kd” value under setting [1] amounted to 178 nM and the “apparent Kd” value under setting [2] came to 176 nM.

As for “GUAGAGUCAGGAUAUACGAAUAGAUCGAAAGAUCAAUCCAUACAUGAGGAUCACCCAUGUAGAAGGGACUCUAC”, the “apparent Kd” value worked out at 19.3 nM under setting [3] and 22.7 nM under setting [4].

“CCAGAGGUCACAGGAUAUGACUCGUCCAAUUGGUCAGAAGGGUGAAUCACAUUAUGUAUACAUGAGGAUCACCCAUGUCCUACG”: the “apparent Kd” value is 64.4 nM under setting [1] and 165 nM under setting [2].

On to “AAAAAAAAAAGUCAGGAUAUACAAAUUUUUACAUGAGGAUCACCCAUGUUAAAAAAAAAAAAAAAGUAGAAGGGACAAAAAAAAAA”, for which the “apparent Kd” value was found to be 20.9 nM under setting [1] and 16.9 nM under setting [2].

With “GAAUAAUUGAUCCAUUUUUAAAACAUGAGGAUCACCCAUGUGCAGGAUAUCGUGAGAGUUAAAUACGAGAAGGGCAAGAACUGU”, the “apparent Kd” value by setting is: under setting [3], 123 nM; under setting [4], 173 nM.

Regarding “GUACUGCCCACAGAUAACUUAGCCAGAAGGGUCUACAUGAGGAUCACCCAUGUGGUCCAAAGUGGACAGGAUAUGGAAACGGUU”, the “apparent Kd” value under setting [3] is 68.4 nM and the “apparent Kd” value under setting [4] stood at 40.9 nM.

With “UCUUAUUGCAAGGAUAUGCAAAUUAUUAUUAAUGCAGAAGGUGCUACAUGAGGAUCACCCAUGUUUCCGGGUUU”, the “apparent Kd” value reads like this: under setting [3], 45 nM; under setting [4], 161 nM.

As for “GCCGGGCGAGGAUAUACAUGAGGAUCACCCAUGUAGAUCCUCCGGCGAAAGCCGGGUUGUAGAAGGCGCCCGGC”, the “apparent Kd” value is, setting by setting: under setting [3], 14.9 nM; under setting [4], 25.7 nM.

Turning to “AAAGUUGGUAGGCCCUCGGAACAUGAGGAUCACCCAUGUAAGGAGGAUAUGCCCGGUACCCGCUGGCAGAAGGCCUUAUAAGAC”, the “apparent Kd” value runs as follows: under setting [3], 6.74 nM; under setting [4], 42.5 nM.

As to “CCUUUGAAGAUCCUGGUUUUCGACAUGAGGAUCACCCAUGUGCAGGAUAUCGUGCCAGUGCUGUGCGAGAAGGGCAGUCUCUGC”, the “apparent Kd” value runs as follows: under setting [3], 17.1 nM; under setting [4], 18.9 nM.

On to “UAUAAUUAGUAGAAGGACGGAGAGUAAGAAGUCGUAGGAUAUACAAAAGACAUGAGGAUCACCCAUGUGAGUAUGUUGGGAAGG”, for which the “apparent Kd” value is 7.05 nM under setting [3] and 7.62 nM under setting [4].

For the sequence “UGGGUGGUAUGAGGAUAUGCGCGCGAAACGCGCGCAGAAGGCAUGUCAAUAGACAUGAGGAUCACCCAUGUACUAUCCAUCCAA”, the “apparent Kd” value by setting is: under setting [1], 91.3 nM; under setting [2], 9.19 nM.

“CUUUUGUGAGGAUAUCAGUGGUAAUACAAUAGUAUUACUACUGAGAAGGCACAUGAGGAUCACCCAUGUUCCUC”: the “apparent Kd” value is, setting by setting: under setting [3], 44.5 nM; under setting [4], 220 nM.

For the sequence “AGCUGGUGACAGCAAGAAACUUCACAUGAGGAUCACCCAUGUAGAAGGCUGUACGGUUACCGUACAGAGGAUAUACAUUGAAGU”, the “apparent Kd” value under setting [3] was 7.16 nM and the “apparent Kd” value under setting [4] is 13.3 nM.

For “GUGCUUUGGGAGAAGGCCGUAUGCAAAGCAUACGGAGGAUAUUCAUACCGGAAACGGACAUGAGGAUCACCCAUGUGGCACAAA”, the “apparent Kd” value under setting [2] stood at 44.6 nM.

Take “UCUAUGAAGAUUCGUCAAUACAGUUAGGAUAUGAGAGACAUGAGGAUCACCCAUGUGCAUGUUGAUUAGAAGGAACAAUUAUCU”: the “apparent Kd” value runs as follows: under setting [3], 20.9 nM; under setting [4], 19.3 nM.

Consider “AAACACAGACAUGAGGAUCACCCAUGUUAUGAAGAUACUGGGAGAAGGGCGAUUGCAAAGCAAUCGCAGGAUAUUCGUAUUGUG”, for which the “apparent Kd” value came to 31.2 nM under setting [1] and 11 nM under setting [2].

Take “UGGUACUACGGAGGAUAUCAUGUAGAUACAUGAGGAUCACCCAUGUCGUACGAGAGUACGGAGAUUGAGAAGGCCGUAGUACCU”: the “apparent Kd” value amounted to 30.5 nM under setting [1] and 15.1 nM under setting [2].

For the sequence “CCGGCAUAGGAGGAUAUAGGAGUCGAUAGACACCUAGAAGGCCUGACAUGAGGAUCACCCAUGUGUCCUACCGG”, the “apparent Kd” value runs as follows: under setting [3], 14.1 nM; under setting [4], 23.2 nM.

As for “AGGUAACAUGAGGAUCACCCAUGUAAGGUGAACGUAGGAUAUCGAGGAGGUAGGGUAGGCCGAGAAGGACGAGGAG”, the “apparent Kd” value under setting [1] stood at 293 nM and the “apparent Kd” value under setting [2] stood at 179 nM.

As for “CUUUCGUGAGGAUAUGUGGCUUCGAUCGUGAGAUCGAGGCUACAGAAGGCACAUGAGGAUCACCCAUGUUCCUC”, the “apparent Kd” value was determined as 38.8 nM under setting [3] and 487 nM under setting [4].

As to “CCACGGCACUCGUUGGUACGGGCAGAGGAUAUCGACAUGAGGAUCACCCAUGUGGAUGUAUAUGUCGAGAAGGCUGAUUCGUCU”, the “apparent Kd” value is 44 nM under setting [3] and 197 nM under setting [4].

In the case of “UUUAUUUUUAGAGGAUAUAUUGUGUGUGAGAGAAUAGAAGGCUAAACAUACAUACAUAACAUGAGGAUCACCCAUGUCCAUGUU”, the “apparent Kd” value reads like this: under setting [1], 69.2 nM; under setting [2], 54.9 nM.

Consider “UUAAAUCAUGUAGGAUAUGCAUGGCGAAGCUACGCAGAAGGACAUGAGGAUCACCCAUGUUAAAGCUACCGGAUACGGUGGCAA”, for which the “apparent Kd” value under setting [3] was determined as 109 nM and the “apparent Kd” value under setting [4] was 195 nM.

On to “UUUUUACUUGCAGGAUAUGGAGACAUGAGGAUCACCCAUGUAUGAUAAGCUAAAUUAUGCUGUGGCCAGAAGGGUAUUGUUCUU”, for which the “apparent Kd” value was found to be 72 nM under setting [1] and 52.9 nM under setting [2].

For “GGUUGGCGAGGAUAUACAUGAGGAUCACCCAUGUGGUCCUGCGGUGGUUUCGCCCUUUGUAGAAGGCGCGGGUC”, the “apparent Kd” value runs as follows: under setting [3], 40.9 nM; under setting [4], 40.5 nM.

With “AGCAUGCUAGGAUAUACGGGACAUUAGGGUUCGUUGUGUGGACAUGAGGAUCACCCAUGUAGAAGGAGCGUGCA”, the “apparent Kd” value reads like this: under setting [3], 86.6 nM; under setting [4], 374 nM.

With “GUGCCUUGGUAGAAGGCCCAAUGCAAAGCAUAGGGAGGAUAUACAUAUAAUAAAUAAACAUGAGGAUCACCCAUGUGGCACAAA”, the “apparent Kd” value came out at 10.8 nM under setting [1] and 10.4 nM under setting [2].

With “AGCUAGUCAGGAUAUACGUAAAUGUCGAAAGACGUAUUGGGACAUGAGGAUCACCCAUGUAGAAGGGACUAGCA”, the “apparent Kd” value by setting is: under setting [3], 27.2 nM; under setting [4], 108 nM.

Turning to “UAAAAGUGAGGAUAUGCGAAGGCGUCUGAUAGACGAGGCUAGCAGAAGGCACAUGAGGAUCACCCAUGUGGGAU”, the “apparent Kd” value is 89.7 nM under setting [3] and 152 nM under setting [4].

Consider “CUUUUGUGAGGAUAUCAGUAGUAAAAAAAUAAAAUUUCUACUGAGAAGGCACAUGAGGAUCACCCAUGUUCCUC”, for which the “apparent Kd” value stood at 34 nM under setting [3] and 184 nM under setting [4].

Regarding “UGGUACUAGGGAGGAUAUGGGAAGAUACAUGAGGAUCACCCAUGUUUAAGAAUGCCGAGAGGCAACUAGAAGGCGCUAGUACCU”, the “apparent Kd” value under setting [1] is 710 nM and the “apparent Kd” value under setting [2] is 90.9 nM.

As for “UUGCCUCAGAACAUGAGGAUCACCCAUGUGCUGCGGGCAACGUAGGAUAUGAUGGUGUGACACCGUCAGAAGGAUGAUGGUACC”, the “apparent Kd” value is, setting by setting: under setting [1], 5.97 nM; under setting [2], 6.05 nM.

As to “UUUGAUUGCACAGGAUAUUGUCAUUUGAGUUGUCAAGAAGGGUGUACAUGAGGAUCACCCAUGUAAUGGUUGCCUCGCUGACUU”, the “apparent Kd” value amounted to 95.7 nM under setting [3] and 272 nM under setting [4].

Turning to “GGUACCAUCACAGGAUAUGCUUUCCUUUGGGAAGCAGAAGGGUGUAACAUGAGGAUCACCCAUGUGGUGCCAGGGCGUGAGCCU”, the “apparent Kd” value runs as follows: under setting [1], 216 nM; under setting [2], 16 nM.
